Experimental data: ChEMBL document CHEMBL4616636, “A new series of aryl sulfamate derivatives: Design, synthesis, and biological evaluation” (Bioorg Med Chem, 2020)

Key:
[1] = target: T1, Steryl-sulfatase (Homo sapiens) (UniProt P08842); assay: Inhibition of steroid sulfatase in human JEG3 cell lysates at 10 uM using [3H] E1S as substrate after 1 hr by scintillation spectrometry analysis relative to control; type: cell-free; details: JEG-3
T1 sequence (whole entry): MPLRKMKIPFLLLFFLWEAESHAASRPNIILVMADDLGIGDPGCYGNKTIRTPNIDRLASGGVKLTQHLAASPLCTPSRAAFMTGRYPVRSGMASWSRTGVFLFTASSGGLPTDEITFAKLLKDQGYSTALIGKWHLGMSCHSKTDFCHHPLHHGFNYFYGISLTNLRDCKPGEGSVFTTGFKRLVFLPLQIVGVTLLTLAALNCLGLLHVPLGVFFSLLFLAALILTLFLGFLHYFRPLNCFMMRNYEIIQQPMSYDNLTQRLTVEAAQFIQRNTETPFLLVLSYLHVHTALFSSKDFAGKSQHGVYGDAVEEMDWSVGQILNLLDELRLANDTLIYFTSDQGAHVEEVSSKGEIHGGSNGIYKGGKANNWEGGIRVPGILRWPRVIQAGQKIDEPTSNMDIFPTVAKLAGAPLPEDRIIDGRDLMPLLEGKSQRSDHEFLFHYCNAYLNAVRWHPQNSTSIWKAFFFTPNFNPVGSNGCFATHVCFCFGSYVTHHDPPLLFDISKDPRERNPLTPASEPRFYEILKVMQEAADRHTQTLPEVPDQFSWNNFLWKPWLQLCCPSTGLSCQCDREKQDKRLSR
Method in brief: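 JEG-3 placental choriocarcinoma lysate (125 µg protein/mL) incubated 1 h with inhibitor at 10 µM and [3H]E1S brought to 20 µM with unlabelled E1S. Estrone product extracted into toluene, [14C]E1 used to correct for losses, 3H/14C counted by scintillation. Reported as % inhibition versus untreated control, mean ± SEM, n=3.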

[2] = target: T2, Steryl-sulfatase (Homo sapiens, UniProt P08842); assay: Inhibition of steroid sulfatase in human JEG3 cell lysates using [3H] E1S as substrate after 1 hr by scintillation spectrometry analysis; type: cell-free, JEG-3
T2 sequence (P08842 whole entry): T1 sequence (whole entry)
Method in brief: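 Estrone taken into toluene, recovery corrected with [14C]E1, scintillation counting. E1S hydrolysed calculated from 3H counts and substrate specific activity, and IC50 derived from the dose-response.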

[3] = tested on: T47D; assay: Antiproliferative activity against human T47D cells assessed as reduction in cell proliferation measured after 5 days in presence of estradiol sulfate by crystal violet staining based assay; type: functional; details: 120 h
Method in brief: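 T-47D cells kept in EMEM with pyruvate, gentamycin, bicarbonate and 10% FBS at 37 °C, 5% CO2. After 3 days of growth, medium swapped for one with compound, 100 nM estradiol sulfate and 10% charcoal-stripped FBS, then 5 days of incubation. Glutaraldehyde fixation, crystal violet stain, ethanol elution, OD at 578 nm. IC50 reported as mean ± SEM of triplicate assays.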

[4] = target: T2, Steryl-sulfatase; assay: Inhibition of steroid sulfatase in human JEG3 cells using [3H] E1S as substrate incubated for 20 hrs by scintillation spectrometry analysis; type: cell-based, JEG-3
Method in brief: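 Intact JEG-3 monolayers incubated 20 h at 37 °C in serum-free EMEM with [3H]E1S (5 pmol, 60 Ci/mmol), with or without inhibitor at 10 µM. Estrone in the medium separated from E1S by toluene partition, [14C]estrone used to correct for procedural losses. E1S hydrolysed calculated from scintillation counts.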

inhibition [1] [%]	IC50 [2] [nM]	IC50 [3] [nM]	IC50 [4] [nM]	SMILES
5.32				NS(=O)(=O)Oc1ccc(NC(=O)NC23CC4CC(CC(C4)C2)C3)cc1
94.6	74.1	4670		NS(=O)(=O)Oc1ccc(C(=O)NC23CC4CC(CC(C4)C2)C3)cc1Br
58.5				Cc1cc(OS(N)(=O)=O)ccc1NC(=O)C12CC3CC(CC(C3)C1)C2
63.4				NS(=O)(=O)Oc1ccc2c(ccn2C(=O)C23CC4CC(CC(C4)C2)C3)c1
72.7				COc1ccc(C(=O)Nc2ccc(OS(N)(=O)=O)cc2)cc1
82.7				NS(=O)(=O)Oc1ccc(NC(=O)C23CC4CC(CC(C4)C2)C3)cc1Br
97.2	67.7	3400		NS(=O)(=O)Oc1ccc(C(=O)NC23CC4CC(CC(C4)C2)C3)cc1F
53.6				NS(=O)(=O)Oc1ccc(NC(=O)c2ccc3ccccc3c2)cc1
88.6				NS(=O)(=O)Oc1ccc(NC(=O)C23CC4CC(CC(C4)C2)C3)cc1Cl
86.3				NS(=O)(=O)Oc1ccc(NC(=O)C23CC4CC(CC(C4)C2)C3)cc1F
		920		NS(=O)(=O)Oc1ccc2c3c(c(=O)oc2c1)CCCCC3 [IROSUSTAT]
52.3				NS(=O)(=O)Oc1ccc(NC(=O)C2CCCCCC2)cc1
24.6				NS(=O)(=O)Oc1ccc(NC(=O)c2ccc(Cl)cc2)cc1
25.4				NS(=O)(=O)Oc1ccc(NC(=O)c2ccccc2)cc1
62				NS(=O)(=O)Oc1ccc(NC(=O)C2CCCC2)cc1
12.9				NS(=O)(=O)Oc1ccc(NC(=O)c2cccnc2)cc1
61				CN(C(=O)C12CC3CC(CC(C3)C1)C2)c1ccc(OS(N)(=O)=O)cc1
14.3				NS(=O)(=O)Oc1ccc2c(ccn2C(=O)C2CCCCC2)c1
93.9	110	5780	13.6	NS(=O)(=O)Oc1ccc(NC(=O)C23CC4CC(CC(C4)C2)C3)cc1
90				NS(=O)(=O)Oc1ccc(C(=O)NC23CC4CC(CC(C4)C2)C3)cc1
98.3	25.8	1040	150	NS(=O)(=O)Oc1ccc(C(=O)NC23CC4CC(CC(C4)C2)C3)cc1Cl
-5.3				NS(=O)(=O)Oc1ccc(CNC(=O)C23CC4CC(CC(C4)C2)C3)cc1
